For data set [1], the system named is E. coli AN193. In words: MIC assay in E. coli AN193. The following applies: E. coli AN193 carrying a mutation of the FhuA gene; compared with wt E. coli K12. The format is cell-based, Escherichia coli.
The conditions of data set [2]: cited from earlier work.
Data set [3] deals with S. aureus RN4220. In words: Growth inhibition. The format is cell-based, Staphylococcus aureus. The following applies: for MIC90: Staphylococcus aureus, RN4220, 18 h, read-out: MIC90 S. aureus RN4220.
For data set [4], the system named is K. pneumoniae CRE-11. In words: Growth inhibition. The format is cell-based, Klebsiella pneumoniae. The following applies: for MIC90: Klebsiella pneumoniae, CRE11, 18 h, read-out: MIC90 K. pneumoniae CRE-11. An outline of the steps:
(§1)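 Broth microdilution in cation-adjusted Mueller–Hinton II broth made iron-deficient with 2,2′-bipyridine. Test compound stock was 0.3 mM in sterile water, with concentration verified by ICP-OES/UV–vis. Serial dilutions gave a final range of 0.3 × 10−4 to 1.56 × 10−12 M, with diluted inoculum added. Ciprofloxacin served as comparator. Incubation was 18 h at 37 °C with absorbance read. MIC was the lowest concentration giving ≥90% growth inhibition relative to negative-control wells.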

Data set [5] relates to E. coli K12. Briefly: Challenge MIC assay in E. coli with 100-fold excess Fe-siderophore. The class given is cell-based, Escherichia coli. The following applies: for MIC90: Escherichia coli, K12, 18 h, read-out: MIC90 (+DP, +100× Fe siderophore).
For data set [6], the system named is E. coli K12. In words: MIC assay in E. coli K12 in iron-deficient. The format is cell-based. The following applies: Escherichia coli, K12, 18 h, read-out: MIC90 (+DP).
Data set [7] has as its system P. aeruginosa PA01. In words: Growth inhibition. The format is cell-based, Pseudomonas aeruginosa. The following applies: for MIC90: Pseudomonas aeruginosa, PA01, 18 h, read-out: MIC90 P. aeruginosa PA01. The essentials:
as §1

A short description of data set [8]: Biodistribution of 67Ga complexes in naive mice. The format is in vivo. The following applies: naive female CBJ mice (n = 3), intravenous, 0.8–1.2 MBq, 1 h p.i. An outline of the steps: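 Naive female CBJ mice (8–10 weeks) received 0.8–1.2 MBq of 67Ga complex via tail-vein catheter. The complex was formed from 67GaCl3 (derived from 67Ga-citrate) and ligand in HEPES at pH 7.4, with labelling checked by radio-HPLC. A 67Ga-citrate group was also dosed. At 1 h p.i. mice were killed, organs harvested and gamma-counted (% ID/g), and urine metabolites analysed by radio-HPLC.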

≈ marks a conversion by molar mass, not a printed value.

In general, MIC90 refers to an inhibitory concentration at the 90% level, which refers to growth in some studies and to a panel of isolates in others.

Regarding `CC(=O)N(O)CCCCCNC(=O)CCC(=O)N(O)CCCCCNC(=O)CCC(=O)N(O)CCCCCNC(=O)CCC(=O)N1CCN(c2cc3c(cc2F)c(=O)c(C(=O)O)cn3C2CC2)CC1` [apo D1, 7-{4-[4-(5-{N-4-[5-(N-4-{5-[N-Acetyl-(hydroxyamino)]pentylamino}−4-oxobutyry(hydroxyamino))pentyl-amino]-4-oxobutyryl(hydroxyamino)}pentylamino)-4-oxobutyryl]-1-piperazinyl}−1-cyclopropyl-6-fluoro-4-oxo-1H-quinoline-3-carboxylic Acid], the “growth inhibitory activity in E. coli AN193 (in words)” value in data set [1] is recorded as “retain comparable MIC values”.
Consider `CC(=O)N(O)CCCCCNC(=O)CCC(=O)N(O)CCCCCNC(=O)CCC(=O)N(O)CCCCCN` [desferrioxamine (DFO), desferrioxamine], for which, in data set [2], the “log Ka of the gallium complex” value is reported as 28.65.
For `CC(=O)N(O)CCCC(N)C(=O)NC(CCCN(O)C(C)=O)C(=O)NC(CCCN(O)C(C)=O)C(=O)NCCC(=O)N1CCN(c2cc3c(cc2F)c(=O)c(C(=O)O)cn3C2CC2)CC1` (centres unmarked) [apo D2, 7-[4-(3-{5-[N-Acetyl(hydroxyamino)]-2-{5-[N-acetyl(hydroxyamino)]-2-{5-[N-acetyl(hydroxyamino)]-2-aminovalerylamino}-valerylamino}valerylamino}propionyl)-1-piperazinyl]-1-cyclopropyl-6-fluoro-4-oxo-1H-quinoline-3-carboxylic Acid], the MIC90 in data set [3] was 15 µM (≈ 13.8 µg/mL); in data set [4], > 100 µM; in data set [5], > 100 µM; in data set [6] it was 0.23 µM (≈ 0.211 µg/mL); in data set [7], 7.5 µM (≈ 6.89 µg/mL). Further, the “growth inhibitory activity in E. coli AN193 (in words)” value in data set [1] is given as “completely muted”.
As to `O=C([O-])CC(O)(CC(=O)[O-])C(=O)[O-].[67Ga+3]` [^67Ga-citrate], the “clearance route from biodistribution (in words)” value in data set [8] was “predominantly renal clearance”.
With `O=C(O)c1cn(C2CC2)c2cc(N3CCNCC3)c(F)cc2c1=O` [ciprofloxacin], the MIC90 in data set [3] worked out at 1.9 µM (≈ 0.63 µg/mL); in data set [4], 3.12 µM (≈ 1.03 µg/mL); in data set [5], 0.23 µM (≈ 0.0762 µg/mL); in data set [6], 0.2 µM (≈ 0.0663 µg/mL); in data set [7] it was 0.94 µM (≈ 0.311 µg/mL). Also, the “impact of 100× Fe–DFO or 100× Fe–LDFC on potency (in words)” value in data set [5] (E. coli, challenge MIC assay) was “no impact”.
For the compound albomycin [Fe-D3 (albomycin)], the “MIC90 S. aureus RN4220” value in data set [3] (wild-type S. aureus RN4220, iron-limiting conditions, 37 °C, 18 h) was 0.94 µM. Further, the “MIC90 K. pneumoniae CRE-11” value in data set [4] (carbapenem resistant K. pneumoniae CRE-11, iron-limiting conditions, 37 °C, 18 h) was 0.00023 μM. The “growth inhibitory activity in K. pneumoniae (in words)” value in data set [4] (carbapenem resistant K. pneumoniae, iron-limiting conditions) was “exceptional potency”. In data set [1], the “growth inhibitory activity in E. coli AN193 (in words)” value is reported as “completely muted”. Moreover, the “MIC90 P. aeruginosa PA01” value in data set [7] (wild-type P. aeruginosa PA01, iron-limiting conditions, 37 °C, 18 h) is >30 µM.

Values taken from PMC6943944 (Journal of medicinal chemistry, 2019).
